Compounds with a hit are over-represented: about 2.7% of the library has one in this group of screens.
ABHD4 inh: ABHD4 (mouse) inhibition, primary FP screen; AID 720543; inhibition, % at 8.92 µM; Q8VD66; 370,000 tested, 0.54% active; purified mABHD4, FP-Rh probe fluorescence polarization;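 active means inhibition exceeding the mean over every tested compound plus 3 SD, cut at about 30% in these data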;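 further: 0% = plate median of compound wells and 100% = S159A mutant with DMSO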
Target sequence (Q8VD66 whole entry, looked up): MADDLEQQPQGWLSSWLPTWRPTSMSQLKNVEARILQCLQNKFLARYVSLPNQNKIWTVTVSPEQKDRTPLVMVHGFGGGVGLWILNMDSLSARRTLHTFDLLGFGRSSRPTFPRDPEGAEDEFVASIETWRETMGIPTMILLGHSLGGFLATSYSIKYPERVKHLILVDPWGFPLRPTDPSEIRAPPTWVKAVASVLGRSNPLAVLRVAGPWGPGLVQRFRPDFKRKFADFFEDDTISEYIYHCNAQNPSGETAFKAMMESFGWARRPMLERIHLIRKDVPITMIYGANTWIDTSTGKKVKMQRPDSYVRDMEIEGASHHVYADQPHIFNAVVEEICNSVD
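Assay system: mouse ABHD4 enzyme, wild type / Also added: fluorescent activity-based probe FP-Rh / Doses: single nominal dose of 8.92 µM, 0.89% DMSO final / Timing: 45 min compound pre-incubation plus 60 min probe step, 25 °C / Signal: FP readout, ex 525 nm / em 598 nm / Control set: S159A mutant/DMSO as 100%, compound-well median as 0%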
TCR CD3 inh: human TCR-CD3 binding inhibition; TAMRA-labeled TCR probe fluorescence, biochemical; inhibition, % at 9.4 µM; 360,000 tested, 0.37% active; in the data active means inhibition above about 19%;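 further: recombinant mutant TCR 2C K166C tagged with TAMRA read by polarization; 0% = receptor in buffer alone and 100% = receptor with positive control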
PRMT1 inh: PRMT1 (human) inhibition, primary screen; 370,000 tested, 1.3% active; AID 652257; inhibition, % at 2.79 µM; recombinant PRMT1, activity-based probe fluorescence polarization; Q99873;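 active means inhibition above about 21% made by adding two undisclosed values, limit read from the data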
SIAE primary: human SIAE inhibition, primary screen; Q9HAT2; SIAE FP-Rh probe binding, fluorescence polarization; inhibition, % at 9.66 µM; 370,000 tested, 0.69% active;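 active means inhibition above a cutoff: mean of compounds within the control limits plus 3 SD of those, cut at about 17% in these data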;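 further: 0% = plate median of compound wells and 100% = probe without SIAE protein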
HTRA1 inhibitor: HTRA1 (human) protease inhibition; recombinant HTRA1, FP-rhodamine activity-based probe, fluorescence polarization; inhibition, % at 5.96 µM; 340,000 tested, 0.5% active; AID 504803; in the data active means inhibition above about 36%;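 further: 0% = enzyme with DMSO and 100% = wells lacking enzyme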
mABHD4 conf: ABHD4 (mouse) inhibition, FP confirmation; shares compounds with ABHD4 inh; purified mABHD4, FP-Rh probe fluorescence polarization; inhibition, % at 8.92 µM; 1,800 tested, 55% active; AID 720658;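 active means mean inhibition across replicates above the hit cutoff set in the primary screen, cut at about 30% in these data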;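 further: 0% = wild-type ABHD4 with DMSO and 100% = catalytically dead S159A mutant with DMSO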
* marks the source's active call; other numbers are inactive results; x = not tested or not shown.

SMILES	ABHD4 inh	TCR CD3 inh	PRMT1 inh	SIAE primary	HTRA1 inhibitor	mABHD4 conf
COc1cc(/C=C2\SC(=S)N(C(C(=O)O)c3ccccc3)C2=O)ccc1O (stereo not given)	-206	-72	17	-149	-146	x
CC(C)(C)c1ccc(/C=C2\Oc3cc(OC(=O)N4CCOCC4)ccc3C2=O)cc1	67*	1	3	-4	-2	57*
CCn1c(SCc2ccc(C(C)(C)C)cc2)nnc1-c1ccc(C(C)(C)C)cc1	0	x	1	2	x	x
C/C(=N\Nc1nc2ccccc2[nH]1)c1ccc2c(c1)OCO2	24	6	-3	10	19	x
CCc1nnc2n1N=C(c1ccc(Br)cc1)CS2	-1	3	-7	-5	-5	x
Cc1cc(C)cc(Nc2ccc(C(=O)O)cc2[N+](=O)[O-])c1	32*	-1	11	-2	-1	54*
Cc1ccccc1NC(=O)COC(=O)CN1C(=O)NC(C)(C)C1=O	-8	5	-3	-1	2	x
O=C1CC(c2ccc(Cl)cc2)CC(=O)C1CS(=O)(=O)c1ccccc1 (stereo not given)	-2	9	20	11	-10	x
CN(C)c1ccc(N=Nc2ccccc2C(=O)OCC(=O)NCC2CCCCC2)cc1	42*	0	3	13	31	40*
CN(CC(=O)N1CCc2[nH]c3ccc(F)cc3c2C1)CC1OCCO1	-2	8	-1	12	x	x
c1ccc(-c2nn3c(C4CCCCC4)nnc3s2)nc1	-2	4	-1	2	3	x
Clc1ccc2c(N/N=C/c3ccccc3Br)ccnc2c1	3	-2	3	1	0	x
C(=N\Nc1nc2ccccc2s1)/c1ccccn1	37*	-2	-3	1	x	40*
C=CCn1c(SCC(=O)c2ccc(OC)cc2)nnc1-c1cc2cccc(OC)c2o1	4	-1	-4	-5	0	x
Cn1c(SCCC#N)nnc1-c1ccc(F)cc1	x	x	x	x	-3	x
Cc1cccc(-c2nc(CS(=O)CC(=O)NC3CCCC3)c(C)o2)c1 (stereo not given)	-3	4	2	-7	-1	x
Cc1csc(N=Cc2ccc([N+](=O)[O-])o2)n1	30*	9	23*	16	32	14
N#C/C(=C\c1cccnc1)C(=O)Nc1ccc(O)cc1F	67*	-19	3	11	23	11
CN(C)c1ccc2nc3ccc(=[N+](C)C)cc-3sc2c1	31*	7	7	7	17	14
C/C(=N\Nc1nc2ccccc2[nH]1)c1ccccn1	36*	-1	-4	4	27	21
CCOC(=O)[C@@H]1CSCCS(=O)(=O)N1C(=O)[C@H](CC(C)C)NC(=O)OC(C)(C)C	5	1	4	9	x	x
Cc1cc(Cl)ccc1C(O)c1ncc(-c2ccc(C(F)(F)F)cc2)[nH]1 (stereo not given)	-17	4	4	-20	x	x
COc1cc(N(C(C)=O)c2ccc(O)c(C(=O)O)c2)c2ncccc2c1	31*	15	10	13	16	47*
COc1cc(Nc2ccc(C(=O)O)cc2[N+](=O)[O-])cc(OC)c1	36*	-4	4	-6	-6	57*
O=C(N1CCC(Cc2ccccc2)CC1)n1ncc(C(O)(c2ccccc2)c2ccccc2)n1	77*	x	3	-3	x	69*
SMILES	ABHD4 inh	TCR CD3 inh	PRMT1 inh	SIAE primary	HTRA1 inhibitor	mABHD4 conf
O=C1CC(N2CCN(Cc3ccccc3)CC2)C(=O)N1c1ccc2c(c1)OCCO2 (stereo not given)	-1	0	3	-3	0	x
Cc1cc2nc(CCN(C(=S)NCC(C)C)C3CCCC3)[nH]c2cc1C	42*	-7	5	-4	-42	48*
CCOC(=O)N1CCN(C(=O)C[C@H]2C[C@@]3(C(=O)OC)C(=C[C@H](COCc4ccccc4)O[C@@H]3C)N(CCC3=CCCCC3)C2=O)CC1	1	3	-1	3	x	x
CCN=c1scc(C)n1/N=C/c1cc(Br)c(O)c(Br)c1	55*	3	-5	12	27	66*
Cc1ccc(NC(=O)CSC(C)C(=O)OCc2cc(=O)oc3cc(O)ccc23)cc1 (stereo not given)	-2	-1	-1	3	3	x
Cc1ccc(S(=O)(=O)NCC(=O)N2CCN(c3ccc(F)cc3)CC2)cc1	-4	4	-2	0	1	x
CCC(=O)NC(c1cccs1)c1cc([N+](=O)[O-])c2cccnc2c1OC (stereo not given)	10	1	14	2	x	x
COc1cc(Cl)cc(C(c2c(C(=O)O)[nH]c3ccccc23)c2c(C(=O)O)[nH]c3ccccc23)c1O	43*	12	0	7	2	55*
COC(=O)C1=C(C)N(C)C(=NCc2cccc(C(F)(F)F)c2)NC1c1ccc(C(F)(F)F)cc1 (stereo not given)	19	5	-1	-2	x	x
Cc1nonc1C(=O)N/N=C/c1ccc(O)c(O)c1	13	7	4	9	23	x
NC(=O)c1ccsc1NC(=O)c1ccc([N+](=O)[O-])o1	50*	1	16	9	4	56*
CCN(CC)S(=O)(=O)c1ccc(N2CCCC2)c(C(=O)OCC(=O)Nc2cc(C)on2)c1	45*	-13	8	-6	-24	61*
Cn1ccc2c(/C=C/c3ccc(F)cc3)cc3c(c21)C1CCC3C1 (stereo not given)	45*	-1	3	6	x	38*
CC1CCN(C2=C(NS(=O)(=O)c3ccccc3)C(=O)c3ccccc3C2=O)CC1	20	8	-9	8	25	x
C=CCCC(=O)N1C[C@H]2CON(C)[C@H]2C[C@H]1c1ccc(Br)cc1	-3	1	2	-8	3	x
CCN(CC)c1ccc(/C=N/Nc2nc3ccccc3[nH]2)cc1	30*	0	-4	17	35	47*
O=c1oc2ccccc2nc1/C=C(O)/C=C\c1ccccc1	33*	3	13	4	9	9
F[B-](F)(F)c1cc2ccccc2s1	87*	7	2	2	2	72*
O=C(O)/C=C/c1cccc(NC(=O)Nc2ccc([N+](=O)[O-])cc2)c1	30*	0	4	0	-9	22
CC1=C(C#N)C(/C=N/OCc2ccc(F)cc2Cl)CC(=O)N1 (stereo not given)	-4	3	0	-4	-2	x
COc1ccc(N=C2NC(=O)/C(=C/c3ccco3)S2)cc1	33*	5	6	14	14	-10
CCC1=NN(C(=O)c2ccc(Br)cc2)C(O)(c2ccccc2)C1 (stereo not given)	0	11	1	-1	19	x
Cc1ccc(NC(=O)COCC(=O)Nc2ccc(F)cc2)cc1	-1	0	0	0	-5	x
COc1cccc(CNC(=O)CN2CCCc3ccccc32)c1	3	x	6	2	x	x

Source: PubChem BioAssay
